Assay results taken from the M2OR odorant receptor database.

Assays:
Conditions in all cases: stereoisomer not certain
OR2H1 (Homo sapiens) = OR2H1 (Homo sapiens) (UniProt Q9GZK4)
Method in brief: (§1)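 Whether a receptor–molecule pair is responsive (active) rests on the original authors' judgment that its measured signal was statistically different from baseline. Pairs without that judgment are non-responsive (inactive). Sources used varied assay methods, commonly transient luciferase assays in mammalian cell lines.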

OR2J1 (Homo sapiens) = OR2J1 (Homo sapiens) (UniProt Q9GZK6)
Sequence of OR2J1 (Homo sapiens) (Q9GZK6 whole entry): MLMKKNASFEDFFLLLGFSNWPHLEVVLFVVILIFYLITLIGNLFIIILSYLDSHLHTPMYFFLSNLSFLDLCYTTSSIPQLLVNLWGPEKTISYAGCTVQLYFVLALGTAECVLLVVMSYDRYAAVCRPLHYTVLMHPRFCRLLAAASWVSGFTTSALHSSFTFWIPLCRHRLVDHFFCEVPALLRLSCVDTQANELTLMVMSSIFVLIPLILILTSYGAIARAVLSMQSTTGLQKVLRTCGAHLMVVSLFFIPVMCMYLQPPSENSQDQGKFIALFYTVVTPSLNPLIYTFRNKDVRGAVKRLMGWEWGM
Method in brief: as §1

OR2K2 (Homo sapiens) = OR2K2 (Homo sapiens) (UniProt Q8NGT1)
Sequence of OR2K2 (Homo sapiens) (Q8NGT1 whole entry): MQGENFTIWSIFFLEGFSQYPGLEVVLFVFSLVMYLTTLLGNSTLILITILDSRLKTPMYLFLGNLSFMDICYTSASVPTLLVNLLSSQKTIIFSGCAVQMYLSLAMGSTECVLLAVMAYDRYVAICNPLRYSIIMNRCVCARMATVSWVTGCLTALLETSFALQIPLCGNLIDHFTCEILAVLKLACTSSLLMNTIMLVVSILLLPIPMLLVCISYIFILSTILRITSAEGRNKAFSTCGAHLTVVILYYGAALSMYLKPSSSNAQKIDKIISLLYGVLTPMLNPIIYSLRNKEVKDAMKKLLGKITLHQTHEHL
Method in brief: as §1

OR2L3 (Homo sapiens) = OR2L3 (Homo sapiens) (UniProt Q8NG85)
Sequence of OR2L3 (Homo sapiens) (Q8NG85 whole entry): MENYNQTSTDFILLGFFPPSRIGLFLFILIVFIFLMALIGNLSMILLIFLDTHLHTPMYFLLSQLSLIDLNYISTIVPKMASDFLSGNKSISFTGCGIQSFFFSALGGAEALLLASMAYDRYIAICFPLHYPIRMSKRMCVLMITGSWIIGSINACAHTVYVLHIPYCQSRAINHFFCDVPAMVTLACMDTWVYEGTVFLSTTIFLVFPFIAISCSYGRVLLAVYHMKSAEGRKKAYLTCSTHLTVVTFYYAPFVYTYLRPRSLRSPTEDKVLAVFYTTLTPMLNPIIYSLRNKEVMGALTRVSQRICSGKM
Method in brief: as §1

OR2L5 (Homo sapiens) = OR2L5 (Homo sapiens) (UniProt Q8NG80)
Sequence of OR2L5 (Homo sapiens) (Q8NG80 whole entry): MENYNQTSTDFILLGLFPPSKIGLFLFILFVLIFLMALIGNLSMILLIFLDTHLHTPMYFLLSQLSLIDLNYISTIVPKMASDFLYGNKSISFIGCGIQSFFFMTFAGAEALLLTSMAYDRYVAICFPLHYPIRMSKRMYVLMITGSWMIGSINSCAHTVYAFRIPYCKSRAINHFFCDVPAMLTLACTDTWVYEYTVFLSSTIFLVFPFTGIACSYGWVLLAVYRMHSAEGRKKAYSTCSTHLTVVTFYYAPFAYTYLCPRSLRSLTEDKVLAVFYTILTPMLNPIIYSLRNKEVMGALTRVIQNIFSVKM
Method in brief: as §1

OR2L8 (Homo sapiens) = OR2L8 (Homo sapiens) (UniProt Q8NGY9)
Sequence of OR2L8 (Homo sapiens) (Q8NGY9 whole entry): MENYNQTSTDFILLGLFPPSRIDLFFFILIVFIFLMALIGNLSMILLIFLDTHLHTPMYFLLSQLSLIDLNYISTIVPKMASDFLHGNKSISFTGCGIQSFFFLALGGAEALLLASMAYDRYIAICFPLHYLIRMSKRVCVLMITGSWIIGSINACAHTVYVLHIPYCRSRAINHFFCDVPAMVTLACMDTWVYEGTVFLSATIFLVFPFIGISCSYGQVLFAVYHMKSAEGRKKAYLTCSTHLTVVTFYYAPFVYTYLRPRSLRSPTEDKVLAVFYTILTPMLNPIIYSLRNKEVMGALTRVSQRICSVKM
Method in brief: as §1

OR2M2 (Homo sapiens) = OR2M2 (Homo sapiens) (UniProt Q96R28)
Sequence of OR2M2 (Homo sapiens) (Q96R28 whole entry): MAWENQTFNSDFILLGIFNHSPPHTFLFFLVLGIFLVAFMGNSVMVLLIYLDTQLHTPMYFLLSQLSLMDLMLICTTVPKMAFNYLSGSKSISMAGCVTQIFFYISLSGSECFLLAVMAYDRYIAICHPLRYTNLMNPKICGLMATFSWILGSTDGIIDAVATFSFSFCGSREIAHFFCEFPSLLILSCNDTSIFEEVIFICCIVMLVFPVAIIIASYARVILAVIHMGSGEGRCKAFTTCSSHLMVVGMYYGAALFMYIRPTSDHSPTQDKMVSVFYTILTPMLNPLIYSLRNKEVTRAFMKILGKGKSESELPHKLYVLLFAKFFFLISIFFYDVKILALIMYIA
Method in brief: as §1

OR2H2 = test system: OR2H2
Sequence of OR2H2 (as listed by the source): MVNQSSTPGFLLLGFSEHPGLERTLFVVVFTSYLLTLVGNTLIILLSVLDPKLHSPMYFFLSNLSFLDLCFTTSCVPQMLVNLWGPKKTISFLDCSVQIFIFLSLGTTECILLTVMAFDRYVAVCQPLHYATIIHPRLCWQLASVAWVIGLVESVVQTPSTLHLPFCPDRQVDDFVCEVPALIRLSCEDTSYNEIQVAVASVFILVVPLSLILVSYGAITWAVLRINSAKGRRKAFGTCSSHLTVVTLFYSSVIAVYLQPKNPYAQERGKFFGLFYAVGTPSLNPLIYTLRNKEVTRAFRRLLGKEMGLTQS
Method in brief: as §1

OR2J1 L14I V182A = test system: OR2J1 L14I V182A
Method in brief: as §1

OR2J2 [1] = test system: OR2J2
Method in brief: as §1
Target sequence in this assay (as listed by the source): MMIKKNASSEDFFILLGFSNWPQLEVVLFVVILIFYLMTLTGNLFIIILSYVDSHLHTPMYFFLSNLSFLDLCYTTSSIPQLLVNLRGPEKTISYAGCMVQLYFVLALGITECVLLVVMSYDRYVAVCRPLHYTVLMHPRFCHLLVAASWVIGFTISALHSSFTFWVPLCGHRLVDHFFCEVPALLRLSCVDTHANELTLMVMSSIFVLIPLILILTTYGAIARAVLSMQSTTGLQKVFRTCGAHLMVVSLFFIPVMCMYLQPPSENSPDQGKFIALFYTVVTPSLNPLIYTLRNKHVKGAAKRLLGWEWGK

OR2J3 [2] = test system: OR2J3
Method in brief: as §1
Target sequence in this assay (as listed by the source): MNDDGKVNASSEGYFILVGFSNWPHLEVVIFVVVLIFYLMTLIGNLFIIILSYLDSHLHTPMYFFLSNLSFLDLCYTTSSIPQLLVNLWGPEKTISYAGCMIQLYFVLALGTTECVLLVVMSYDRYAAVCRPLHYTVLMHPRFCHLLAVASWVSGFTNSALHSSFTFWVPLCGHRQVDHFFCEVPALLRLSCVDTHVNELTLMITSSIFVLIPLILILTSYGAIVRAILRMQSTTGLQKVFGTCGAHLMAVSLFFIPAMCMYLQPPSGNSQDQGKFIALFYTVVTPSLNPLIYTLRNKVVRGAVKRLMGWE

OR2L2 (Homo sapiens) = OR2L2 (Homo sapiens) (UniProt Q8NH16)
Sequence of OR2L2 (Homo sapiens) (Q8NH16 whole entry): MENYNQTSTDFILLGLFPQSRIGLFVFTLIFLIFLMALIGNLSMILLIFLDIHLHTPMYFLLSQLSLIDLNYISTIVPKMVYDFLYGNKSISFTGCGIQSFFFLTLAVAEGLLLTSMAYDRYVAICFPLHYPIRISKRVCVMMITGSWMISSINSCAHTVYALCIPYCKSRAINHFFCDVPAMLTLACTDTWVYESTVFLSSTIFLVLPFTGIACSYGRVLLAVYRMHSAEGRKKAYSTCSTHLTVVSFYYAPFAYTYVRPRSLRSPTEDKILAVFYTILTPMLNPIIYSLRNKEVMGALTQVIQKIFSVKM
Method in brief: as §1

OR2J2 [3] = test system: OR2J2; remark: listed apart in the source
Method in brief: as §1
Target sequence in this assay (as listed by the source): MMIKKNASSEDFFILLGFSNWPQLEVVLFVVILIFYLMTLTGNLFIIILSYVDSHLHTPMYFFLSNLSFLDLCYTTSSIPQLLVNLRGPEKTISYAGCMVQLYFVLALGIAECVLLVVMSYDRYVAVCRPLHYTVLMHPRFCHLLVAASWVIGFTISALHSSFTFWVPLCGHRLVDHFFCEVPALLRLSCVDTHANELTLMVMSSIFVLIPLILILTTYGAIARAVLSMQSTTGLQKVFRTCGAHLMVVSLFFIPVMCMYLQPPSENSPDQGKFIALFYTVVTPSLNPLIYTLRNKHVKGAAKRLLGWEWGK

OR2J3 [4] = test system: OR2J3; remark: listed apart in the source
Method in brief: as §1
Target sequence in this assay (as listed by the source): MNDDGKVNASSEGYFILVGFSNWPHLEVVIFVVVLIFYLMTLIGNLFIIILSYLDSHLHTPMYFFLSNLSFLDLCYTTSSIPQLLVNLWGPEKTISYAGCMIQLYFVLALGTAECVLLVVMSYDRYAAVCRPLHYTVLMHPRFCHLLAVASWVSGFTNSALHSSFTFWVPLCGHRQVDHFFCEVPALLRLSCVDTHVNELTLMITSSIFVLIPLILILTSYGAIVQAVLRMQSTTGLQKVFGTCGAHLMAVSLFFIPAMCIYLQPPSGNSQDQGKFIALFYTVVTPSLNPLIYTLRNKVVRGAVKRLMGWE

OR2J3 [5] = test system: OR2J3; remark: listed apart in the source
Method in brief: as §1
Target sequence in this assay (as listed by the source): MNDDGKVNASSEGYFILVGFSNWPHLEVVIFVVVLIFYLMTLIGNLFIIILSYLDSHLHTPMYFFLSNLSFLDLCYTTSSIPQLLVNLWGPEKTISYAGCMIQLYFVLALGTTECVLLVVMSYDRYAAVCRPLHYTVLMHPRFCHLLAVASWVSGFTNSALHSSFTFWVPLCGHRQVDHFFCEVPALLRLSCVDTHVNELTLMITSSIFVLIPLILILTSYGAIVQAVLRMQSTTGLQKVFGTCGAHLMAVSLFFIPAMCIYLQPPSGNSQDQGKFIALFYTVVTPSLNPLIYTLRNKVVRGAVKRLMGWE

OR2J3 [6] = test system: OR2J3; remark: listed apart in the source
Method in brief: as §1
Target sequence in this assay (as listed by the source): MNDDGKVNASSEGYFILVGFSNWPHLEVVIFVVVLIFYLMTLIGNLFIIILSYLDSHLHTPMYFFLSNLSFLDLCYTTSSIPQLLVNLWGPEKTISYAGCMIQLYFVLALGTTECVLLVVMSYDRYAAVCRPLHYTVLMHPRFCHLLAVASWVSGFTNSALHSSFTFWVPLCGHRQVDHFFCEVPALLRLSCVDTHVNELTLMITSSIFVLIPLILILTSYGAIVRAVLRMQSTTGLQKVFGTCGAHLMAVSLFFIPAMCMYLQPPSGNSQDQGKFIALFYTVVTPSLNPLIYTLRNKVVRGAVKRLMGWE

Measured: odorant receptor agonist call;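 further: active if original authors judged signal statistically different from baseline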

Sequence of OR2H1 (Homo sapiens) (Q9GZK4 whole entry): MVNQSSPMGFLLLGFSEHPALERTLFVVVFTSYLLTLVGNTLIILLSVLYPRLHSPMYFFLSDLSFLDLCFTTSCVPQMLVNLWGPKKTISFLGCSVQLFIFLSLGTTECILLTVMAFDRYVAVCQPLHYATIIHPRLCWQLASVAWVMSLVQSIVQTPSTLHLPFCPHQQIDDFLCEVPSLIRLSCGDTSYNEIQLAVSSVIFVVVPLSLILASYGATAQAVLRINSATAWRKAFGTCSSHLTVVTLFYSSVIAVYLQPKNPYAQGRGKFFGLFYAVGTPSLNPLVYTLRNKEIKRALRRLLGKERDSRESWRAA

Cc1c([N+](=O)[O-])c(C)c([N+](=O)[O-])c(C(C)(C)C)c1[N+](=O)[O-]
inactive: OR2H1 (Homo sapiens) | OR2J1 (Homo sapiens) | OR2K2 (Homo sapiens) | OR2L3 (Homo sapiens) | OR2L5 (Homo sapiens) | OR2L8 (Homo sapiens) | OR2M2 (Homo sapiens)

C=CCOC(=O)Cc1ccccc1
not listed: OR2J2 [3] | OR2J3 [4] | OR2J3 [5] | OR2J3 [6]
inactive: all other assays above

CCCCOC(=O)c1ccccc1N
active: OR2J2 [3] | OR2J2 [1]

O=CC=Cc1ccccc1
active: OR2J3 [4] | OR2J3 [5] | OR2J3 [2] | OR2J3 [6]
